Experiments:
MIA PaCa-2 [1] = assay: Cytotoxicity against human MIA PaCa-2 cells assessed as inhibition of cell viability incubated for 72 hrs by MTS assay; assay type: functional, cell-based; conditions: MIA PaCa-2, 72 h
How it was run: (§1)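 Cells seeded at 0.5 to 100 × 10^3 per well the day before treatment, then exposed for 72 h to 9 serial concentrations (3.16-fold dilutions, top 198 μM), in duplicate. MTS added for a final 4 h at 37 °C and absorbance read. IC50 is the concentration giving 50% loss of viability. MI% is the maximum inhibition over the tested range.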

MIA PaCa-2 [2] = assay: Cytotoxicity against human MIA PaCa-2 cells assessed as maximum inhibition of cell viability upto 198 uM incubated for 72 hrs by MTS assay relative to control; assay type: functional; conditions: up to 198 µM
How it was run: (§2)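 Cells seeded at 0.5 to 100 × 10^3 per well the day before drug addition, then exposed to compound for 72 h. MTS added afterwards, with a further 4 h at 37 °C, and absorbance read. Tested in duplicate at 9 serial 3.16-fold dilutions, top concentration 198 μM. MI% is the maximum inhibition of viability across the tested range.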

[3] = Cytotoxicity against human T24/83 cells assessed as inhibition of cell viability incubated for 72 hrs by MTS assay; assay type: functional, cell-based; conditions: T24/83, 72 h; how it was run: as §1
[4] = Cytotoxicity against human T24/83 cells assessed as maximum inhibition of cell viability upto 198 uM incubated for 72 hrs by MTS assay relative to control; assay type: functional; conditions: up to 198 µM; how it was run: as §2
5637 [5] = assay: Cytotoxicity against human 5637 cells assessed as inhibition of cell viability incubated for 72 hrs by MTS assay; assay type: functional, cell-based; conditions: Homo sapiens, 5637, 72 h; how it was run: as §1
5637 [6] = assay: Cytotoxicity against human 5637 cells assessed as maximum inhibition of cell viability upto 198 uM incubated for 72 hrs by MTS assay relative to control; assay type: functional; conditions: up to 198 µM; how it was run: as §2
PC-3 [7] = assay: Cytotoxicity against human PC-3 cells assessed as inhibition of cell viability incubated for 72 hrs by MTS assay; assay type: functional, cell-based; conditions: PC-3, 72 h; how it was run: as §1
PC-3 [8] = assay: Cytotoxicity against human PC-3 cells assessed as maximum inhibition of cell viability upto 198 uM incubated for 72 hrs by MTS assay relative to control; assay type: functional; conditions: up to 198 µM; how it was run: as §2
HT-29 [9] = assay: Cytotoxicity against human HT-29 cells assessed as inhibition of cell viability incubated for 72 hrs by MTS assay; assay type: functional, cell-based; conditions: HT-29, 72 h; how it was run: as §1
HT-29 [10] = assay: Cytotoxicity against human HT-29 cells assessed as maximum inhibition of cell viability upto 198 uM incubated for 72 hrs by MTS assay relative to control; assay type: functional; conditions: up to 198 µM; how it was run: as §2
COLO 205 [11] = assay: Cytotoxicity against human COLO 205 cells assessed as inhibition of cell viability incubated for 72 hrs by MTS assay; assay type: functional, cell-based; conditions: COLO 205, 72 h; how it was run: as §1
COLO 205 [12] = assay: Cytotoxicity against human COLO 205 cells assessed as maximum inhibition of cell viability upto 198 uM incubated for 72 hrs by MTS assay relative to control; assay type: functional; conditions: up to 198 µM; how it was run: as §2
MDA-MB-231 [13] = assay: Cytotoxicity against human MDA-MB-231 cells assessed as inhibition of cell viability incubated for 72 hrs by MTS assay; assay type: functional, cell-based; conditions: MDA-MB-231, 72 h; how it was run: as §1
MDA-MB-231 [14] = assay: Cytotoxicity against human MDA-MB-231 cells assessed as maximum inhibition of cell viability upto 198 uM incubated for 72 hrs by MTS assay relative to control; assay type: functional; conditions: up to 198 µM; how it was run: as §2
MCF7 [15] = assay: Cytotoxicity against human MCF7 cells assessed as inhibition of cell viability incubated for 72 hrs by MTS assay; assay type: functional, cell-based; conditions: MCF7, 72 h
MCF7 [16] = assay: Cytotoxicity against human MCF7 cells assessed as maximum inhibition of cell viability upto 198 uM incubated for 72 hrs by MTS assay relative to control; assay type: functional; conditions: up to 198 µM; how it was run: as §2
A498 [17] = assay: Cytotoxicity against human A498 cells assessed as inhibition of cell viability incubated for 72 hrs by MTS assay; assay type: functional, cell-based; conditions: A498, 72 h; how it was run: as §1
A498 [18] = assay: Cytotoxicity against human A498 cells assessed as maximum inhibition of cell viability upto 198 uM incubated for 72 hrs by MTS assay relative to control; assay type: functional; conditions: up to 198 µM; how it was run: as §2
[19] = Cytotoxicity against human ACHN-luc2 cells assessed as inhibition of cell viability incubated for 72 hrs by MTS assay; assay type: functional, cell-based; conditions: ACHN-luc2, 72 h; how it was run: as §1
[20] = Cytotoxicity against human ACHN-luc2 cells assessed as maximum inhibition of cell viability upto 198 uM incubated for 72 hrs by MTS assay relative to control; assay type: functional; conditions: up to 198 µM; how it was run: as §2
CAKI-2 [21] = assay: Cytotoxicity against human CAKI-2 cells assessed as inhibition of cell viability incubated for 72 hrs by MTS assay; assay type: functional, cell-based; conditions: CAKI-2, 72 h; how it was run: as §1
CAKI-2 [22] = assay: Cytotoxicity against human CAKI-2 cells assessed as maximum inhibition of cell viability upto 198 uM incubated for 72 hrs by MTS assay relative to control; assay type: functional; conditions: up to 198 µM; how it was run: as §2
HepG2 [23] = assay: Cytotoxicity against human HepG2 cells assessed as inhibition of cell viability incubated for 72 hrs by MTS assay; assay type: functional, cell-based; conditions: HepG2, 72 h; how it was run: as §1
HepG2 [24] = assay: Cytotoxicity against human HepG2 cells assessed as maximum inhibition of cell viability upto 198 uM incubated for 72 hrs by MTS assay relative to control; assay type: functional; conditions: up to 198 µM; how it was run: as §2
RL [25] = assay: Cytotoxicity against human RL cells assessed as inhibition of cell viability incubated for 72 hrs by MTS assay; assay type: functional, cell-based; how it was run: as §1
RL [26] = assay: Cytotoxicity against human RL cells assessed as maximum inhibition of cell viability upto 198 uM incubated for 72 hrs by MTS assay relative to control; assay type: functional; conditions: up to 198 µM; how it was run: as §2
K562 [27] = assay: Cytotoxicity against human K562 cells assessed as inhibition of cell viability incubated for 72 hrs by MTS assay; assay type: functional, cell-based; conditions: K562, 72 h; how it was run: as §1
K562 [28] = assay: Cytotoxicity against human K562 cells assessed as maximum inhibition of cell viability upto 198 uM incubated for 72 hrs by MTS assay relative to control; assay type: functional; conditions: up to 198 µM; how it was run: as §2
KG-1 [29] = assay: Cytotoxicity against human KG-1 cells assessed as inhibition of cell viability incubated for 72 hrs by MTS assay; assay type: functional, cell-based; conditions: KG-1, 72 h; how it was run: as §1
KG-1 [30] = assay: Cytotoxicity against human KG-1 cells assessed as maximum inhibition of cell viability upto 198 uM incubated for 72 hrs by MTS assay relative to control; assay type: functional; conditions: up to 198 µM; how it was run: as §2
HL-60 [31] = assay: Cytotoxicity against human HL-60 cells assessed as inhibition of cell viability incubated for 72 hrs by MTS assay; assay type: functional, cell-based; conditions: HL-60, 72 h; how it was run: as §1
HL-60 [32] = assay: Cytotoxicity against human HL-60 cells assessed as maximum inhibition of cell viability upto 198 uM incubated for 72 hrs by MTS assay relative to control; assay type: functional; conditions: up to 198 µM; how it was run: as §2
MOLT-4 [33] = assay: Cytotoxicity against human MOLT-4 cells assessed as inhibition of cell viability incubated for 72 hrs by MTS assay; assay type: functional, cell-based; conditions: MOLT-4, 72 h; how it was run: as §1
MOLT-4 [34] = assay: Cytotoxicity against human MOLT-4 cells assessed as maximum inhibition of cell viability upto 198 uM incubated for 72 hrs by MTS assay relative to control; assay type: functional; conditions: up to 198 µM; how it was run: as §2

## C[C@H](NP(=O)(OC[C@@H]1C[C@@H](O)[C@H](n2cnc3c(N)ncnc32)O1)Oc1ccccc1)C(=O)OCc1ccccc1 (some centres undefined) [FOSDESDENOSINE SIPALABENAMIDE]
MIA PaCa-2 [1]
  IC50: 7.41 µM
MIA PaCa-2 [2]
  Imax: 95%
[3]
  IC50: 31.4 µM
[4]
  Imax: 92%
5637 [5]
  IC50: 47.5 µM
5637 [6]
  Imax: 100%
PC-3 [7]
  IC50: 51.2 µM
PC-3 [8]
  Imax: 74%
HT-29 [9]
  IC50: 9.47 µM
HT-29 [10]
  Imax: 96%
COLO 205 [11]
  IC50: 27.8 µM
COLO 205 [12]
  Imax: 87%
MDA-MB-231 [13]
  IC50: 19.4 µM
MDA-MB-231 [14]
  Imax: 79%
MCF7 [15]
  IC50: 3.69 µM
MCF7 [16]
  Imax: 90%
A498 [17]
  IC50: 58.1 µM
A498 [18]
  Imax: 82%
[19]
  IC50: 112 µM
[20]
  Imax: 62%
CAKI-2 [21]
  IC50: 102 µM
CAKI-2 [22]
  Imax: 78%
HepG2 [23]
  IC50: 25.2 µM
HepG2 [24]
  Imax: 80%
RL [25]
  IC50: 34.6 µM
RL [26]
  Imax: 94%
K562 [27]
  IC50: 10.3 µM
K562 [28]
  Imax: 83%
KG-1 [29]
  IC50: 23.5 µM
KG-1 [30]
  Imax: 92%
HL-60 [31]
  IC50: 38.4 µM
HL-60 [32]
  Imax: 101%
MOLT-4 [33]
  IC50: 4.67 µM
MOLT-4 [34]
  Imax: 96%

— ChEMBL document CHEMBL5550111, “Design, synthesis and biological evaluation of aryloxy thiophosphoramidate triesters of anticancer nucleoside analogues” (Bioorg Med Chem, 2024)
